Dynein cargo inh = inhibitors of GR-EGFP nuclear translocation, primary screen, dynein cargo transport inhibitor project, imaging, high-content, 3617.4 mouse cells; test concentration mostly 20 µM; stimulated with dexamethasone, 1 µM; hits give low values; z-score, hits read low; 0.47% of 220,000 active; AID 1381, 2008;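 active = plate z-score of nuclear minus cytoplasmic receptor signal below a set negative limit, without overly bright fluorescence or cell loss, cut at about -3.5 in these data, passing the limit was not always enough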;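 note: z-score of nuclear minus cytoplasmic ring GR-EGFP intensity difference per well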
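Also added: dexamethasone, 1.0 µM final. Medium: tet-free, stripped-serum medium. Detection: fixed, Hoechst-stained cells imaged at 10x for EGFP. Read-out: nuclear-to-cytoplasmic GR-EGFP distribution per well. Times: induction 48 h, compound 1 h, agonist 30 min.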
Hsp70 act = Hsp70 transcriptional activators, primary screen, cell-based, HeLa, Hsp70 promoter luciferase, luminescence, 10 µM; 0.04% of 200,000 active; activation, % at 10 µM; HeLa Hsp70 promoter luciferase reporter; scaled: vehicle 0, proteasome-inhibitor control 100%;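 active = activation above the mean across all tested compounds plus 3 SD, cutoff set per campaign, cut at about 5.5% in these data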;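 note: 100% = MG132 at 30 µM as the positive control and 0% = DMSO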
S1P4 agonist = S1P4 receptor agonists, primary screen, cell-based. Sphingosine 1-phosphate receptor 4 (Homo sapiens), O95977. activation, % at 4.98 µM. 0.35% of 220,000 active. AID 1509, 2009. S1P4-expressing cell line, agonist reporter assay; in the data active = activation above about 11%;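 note: 0% = DMSO vehicle and 100% = reference agonist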
Target sequence (O95977 whole entry, looked up): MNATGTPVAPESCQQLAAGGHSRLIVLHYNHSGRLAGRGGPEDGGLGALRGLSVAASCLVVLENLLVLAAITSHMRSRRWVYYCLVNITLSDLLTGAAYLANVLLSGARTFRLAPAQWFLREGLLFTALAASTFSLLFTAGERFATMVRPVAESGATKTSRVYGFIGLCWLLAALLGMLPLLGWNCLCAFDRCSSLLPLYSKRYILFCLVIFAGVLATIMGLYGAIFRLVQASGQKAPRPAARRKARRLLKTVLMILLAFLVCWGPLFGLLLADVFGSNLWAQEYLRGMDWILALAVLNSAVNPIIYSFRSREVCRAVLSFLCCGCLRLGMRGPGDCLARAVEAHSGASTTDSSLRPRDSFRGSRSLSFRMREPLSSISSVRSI
Mdm2 ligase inh = MDM2-luciferase reporter signal enhancers, primary screen, MDM2 E3 ligase inhibitor project, cell-based, luminescence, 1536-well; E3 ubiquitin-protein ligase Mdm2 (Homo sapiens), Q00987; 0.11% of 210,000 active; cell-based MDM2 ubiquitination luciferase reporter, 2 h; 0 = plate control, 100 = twice control, blank-subtracted; signal enhancement, % at 5 µM;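 active = signal enhancement of 30% or more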;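 note: luminescence tracks abundance of the self-degrading MDM2-luciferase fusion protein; higher signal means inhibition of MDM2 E3 ligase activity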
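System: stable MDM2–luciferase fusion reporter cells / Input: 2000 cells seeded into each well / Schedule: 4 h settle plus 2 h compound, 37 °C / Compound: single-point 5 µM / Buffer or medium: cells held in DMEM / Benchmarks: control and blank well means / Evaluation: percent signal gain over controls, blank-subtracted / Measured by: luciferase luminescence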
S1P3 antagonist = S1P3 receptor antagonists, primary screen, cell-based. Sphingosine 1-phosphate receptor 3 (Homo sapiens), Q99500. CHO S1P3 NFAT-BLA reporter, FRET fluorescence, antagonist mode. inhibition, % at 4.98 µM. 0.27% of 170,000 active. AID 485, 2006;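 active = inhibition above the plate cutoff, the mean inhibition of test wells on that plate plus 3 SD, cut at about 28% in these data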;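 note: cells challenged with S1P at its EC80 of 0.8 µM; blue over green emission ratio from cleaved BLA substrate after 4 h stimulation; 0% = S1P-stimulated wells and 100% = unstimulated DMSO-only wells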
S1P4 antag = S1P4 receptor antagonists, primary screen, cell-based. 0.26% of 220,000 active. inhibition, % at 4.98 µM. S1P4-expressing cells, antagonist mode, reporter read-out; in the data active = inhibition above about 29%;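 note: 0% = wells stimulated with agonist and 100% = vehicle wells without agonist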
Starred values were filed as active, the others as inactive; . = not tested or not shown. Only some compounds are listed: those with a hit (about 1.3% of all), similar ones and a draw of the others.

SMILES	Dynein cargo inh	Hsp70 act	S1P4 agonist	Mdm2 ligase inh	S1P3 antagonist	S1P4 antag
Cc1ccccc1NC(=O)CSc1ccncc1	2.6	.	0	-4	-9	2
Cc1ccc(S(=O)(=O)N2CC(=NO)C2)cc1	0.75	-1	1	-2	66*	4
c1ccc(CSC2=NNC(c3ccccn3)S2)cc1 (stereo not given)	0.53	.	-1	37*	9	6
CCn1nc(NC(=O)c2cccs2)c2cc3ccccc3nc21	0.88	0	0	-18	0	-2
Cc1ccc(C)c(N2CCN(C(=O)CN3C(=S)NC(C)(C)CC3C)CC2)c1 (stereo not given)	0.59	0	-1	0	-3	13
CN(C)c1oc(-c2ccccc2Cl)nc1C#N	-0.21	0	0	32*	2	4
Cc1ccccc1OCC(=O)N/N=C/c1ccncc1	-0.66	0	3	5	-8	-3
COC(=O)[C@@]1(Cc2ccc(OC)cc2)[C@H]2c3cc(C(=O)N(C)C)n(C[C@H](O)CO)c3C[C@H]2CN1C(=O)c1ccccc1	1.3	0	0	.	-3	4
O=C(CSc1nnc2ccccn12)Nc1ccc(S(=O)(=O)N2CCOCC2)cc1	-0.072	0	1	-8	-2	-10
O=C(CSc1nnnn1C1CC2CCC1C2)Nc1ccnc2ccccc12 (stereo not given)	-0.62	0	0	-46	64*	-22
O=C(CN1N=C(c2ccccc2)CCC1=O)NCc1cccs1	2	0	0	-6	-6	-8
O=C1/C(=C/c2cccnc2)CCc2c1[nH]c1ccccc21	-0.56	0	3	-18	8	-24
CCCCSC1=C(C#N)C(c2ccccc2C)CC(=O)N1 (stereo not given)	-0.3	0	0	-5	102*	-5
CSc1ccc(Cl)c(C(=O)Nc2ccc(C)cn2)c1	0.2	1	2	5	-8	-1
Cn1cnc([N+](=O)[O-])c1Sc1nc2ccccc2[nH]1	-1.5	.	3	-8	-10	3
COCCNC(=O)CN1CCC(NC(=O)c2ccco2)CC1	3.3	-1	0	13	8	-13
Cc1[nH]c2ccccc2c1Cc1nnc(SCC(N)=O)o1	0.48	0	-1	-11	82*	1
CCOC(=O)N1CCN(C(=O)C2CCCN(S(=O)(=O)c3cc(C)ccc3OC)C2)CC1 (stereo not given)	-0.68	0	-1	79*	17	-4
COc1cc(NC(=O)c2cnc(N)s2)cc(C(=O)Nc2cccc(C(F)(F)F)c2)c1	-0.63	.	.	32*	.	.
O=C1[C@@H]2C(c3cccnc3)=NO[C@@H]2C(=O)N1c1ccc2ccccc2c1	-0.39	.	3	-38	-6	-9
COc1ccc(C2CC(c3ccc4ccccc4c3)=NN2C(=O)CNC2CCCCC2)cc1 (stereo not given)	0.72	0	-1	-17	-11	5
Cc1cccc(Cn2c(C)nc3c(N)c(C)c(C)cc32)c1	-0.051	0	2	4	-15	8
N#CC(C#N)=C1C=CC=CN1/C(=C\c1ccccc1Cl)C(=O)c1ccccc1	-4.1*	1	1	-2	-8	2
O=C(N/N=C/c1ccc([N+](=O)[O-])cc1)c1cc2ccccc2o1	-0.31	.	1	-56	-8	-25
COc1cccc(-c2cc(C(=O)Nc3c(C)nn(Cc4ccccc4)c3C)no2)c1	0.25	0	-2	-10	54*	6
SMILES	Dynein cargo inh	Hsp70 act	S1P4 agonist	Mdm2 ligase inh	S1P3 antagonist	S1P4 antag
COC(=O)c1cc2c(=O)n3ccccc3nc2n(C(C)C)c1=N	-0.39	0	12*	.	1	-28
CCCCCCCCCCCCCCCC[n+]1cccc2ccccc21	-5.2*	0	2	-25	21	-14
Cc1cc(N2C(=O)C=CC2=O)c([N+](=O)[O-])cc1C	-6.3*	0	-1	-8	-9	-2
CCc1ccc(/C=N/NC(=O)Cc2cccn2C)cc1	-0.028	.	-1	-11	5	3
N#CC1=C(N)OC2=C(CC/C2=C\c2ccccc2Cl)C1c1ccccc1Cl (stereo not given)	-0.03	0	2	-7	-1	-27
O=C1c2cccc3c(N4CCCCC4)ccc(c23)C(=O)N1c1ccc(O)cc1	0.32	0	1	-10	1	-18
CC(COc1ccccc1)N1CCC(CO)(Cc2ccccc2)CC1 (stereo not given)	-1.2	0	0	-1	6	-14
CCn1c(CNc2ccccc2Cl)nnc1SCC(=O)NCc1ccccc1	1.3	0	1	-15	70*	4
N=C1S/C(=C\c2ccc(-c3cccc(Cl)c3)o2)C(=O)N1c1nccs1	-0.88	0	5	36*	-6	-13
COC(=O)C1C(O)=C(C=Nc2ccc3ccccc3c2)C(=O)CC1(C)C (stereo not given)	-0.83	0	1	-4	-13	10
N#Cc1nc(Cc2ccccc2)oc1NCCN1CCOCC1	0.9	0	0	32*	-51	-12
O=C(O)CSCCc1ccccn1	0.52	0	1	1	56*	-14
CC1CCCCN1C(=O)Cn1cc(C(=O)c2ccco2)c2ccccc21 (stereo not given)	2	0	-4	-16	96*	-32
COc1cccc(CN(Cc2ccco2)C(c2ccc(F)cc2)c2nnnn2C(C)(C)C)c1 (stereo not given)	-1.7	0	1	-12	64*	-5
O=C(CN1CCN(Cc2ccccc2)CC1)NC(=O)NCc1ccco1	-0.45	0	1	-26	16	-9
COc1ccc(-c2nsc(SCC(=O)Nc3ccc4c(c3)OCO4)n2)cc1	-0.28	0	-1	32*	9	-8
COc1ccc(CN2CCC(N(CCc3ccccc3)Cc3ccccc3)CC2)c(OC)c1	-0.99	0	0	-13	-9	18
CCn1c(=O)c([N+](=O)[O-])c(NCCCn2ccnc2)c2ccccc21	-0.59	.	1	-15	-12	3
Cc1ccc(C)c(Sc2ccc(NC(=O)CCl)cc2)c1	-4.2*	0	6	-26	7	8
Cc1c(NC(=O)COC(=O)c2ccc(S(=O)(=O)N3CCOCC3)cc2)c(=O)n(-c2ccccc2)n1C	-0.66	0	-2	0	-6	0
CN(NC(=O)Nc1ccc(Cl)cc1)c1ncc(C(F)(F)F)cc1Cl	0.2	0	-1	.	.	-5
COc1ccccc1OCC(=O)Nc1cc(S(=O)(=O)N2CCCCC2)ccc1N1CCCCC1	1.7	0	0	78*	2	-12

From PubChem BioAssay
